Test [1] is described as follows: Inhibition of acid-induced fibrillogenesis of human Transthyretin Y78F mutant expressed in Escherichia coli BL21 (DE3) cells assessed as inhibition of fibril formation incubated for 30 mins by kinetic turbidimetric assay. The gist of the method:
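TTR-Y78F in 20 mM K phosphate, 100 mM KCl, 1 mM EDTA, pH 7.6, preincubated with inhibitor 0–40 μM (final 5% DMSO) 30 min at 37 °C with shaking. Acidified with 400 mM KAcO/100 mM KCl/1 mM EDTA pH 4.2 to final 0.4 mg/mL TTR. A340 read at 1-min intervals for 1.5 h at 37 °C. Initial rates fitted to v0 = A + B·e^(−C[I]) to give IC50.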

The species named for a further test is Homo sapiens. The experiment in a line: Inhibition of acid-induced fibrillogenesis of human Transthyretin Y78F mutant expressed in Escherichia coli BL21 (DE3) cells assessed as reduction in fibril formation at 40 uM incubated for 30 mins by kinetic turbidimetric assay relative to control. A digest of the protocol: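 TTR-Y78F (final 0.4 mg/mL) preincubated 30 min at 37 °C with ligand up to 40 μM in 5% DMSO at pH 7.6. Aggregation triggered by pH 4.2 acetate buffer, then A340 followed for 1.5 h at 37 °C. From the exponential fit of initial rate versus concentration, RA% is the reduction in initial rate at high inhibitor concentration relative to no inhibitor.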

The term IC50 denotes the midpoint of a concentration-inhibition curve. As usually defined, the inhibition is the relative decrease from the control value, in per cent. As to `COc1cc(F)ccc1-c1ccc(O)c(C(=O)O)c1`, the IC50 in test [1] was 6 µM. The inhibition in the test filed under Homo sapiens came to 87.8%.

In the case of `O=C(O)c1cc(-c2ccc(Cl)cc2F)cc(I)c1O`, the IC50 in test [1] worked out at 3.9 µM. Also, the inhibition in the test listed under Homo sapiens turned out to be 88.5%.

For `CCOc1cc(F)ccc1-c1cc(Br)c(O)c(C(=O)O)c1`, the half-maximal inhibitory concentration (IC50) in test [1] amounted to 4.3 µM. Further, the inhibition in the test filed under Homo sapiens came to 89.9%.

`COc1cc(F)ccc1-c1cc(Br)c(O)c(C(=O)O)c1`: in test [1], the IC50 was 5.2 µM. In addition, the inhibition in the test listed under Homo sapiens turned out to be 95.5%.

On to `CCOc1cc(F)ccc1-c1ccc(O)c(C(=O)O)c1`, for which, in test [1], the IC50 is 6.1 µM. The inhibition in the test listed under Homo sapiens came out at 88.8%.

Take `COC(=O)CCNC(=O)c1cc(-c2c(F)cc(F)cc2Cl)cc(I)c1O`: in test [1], the IC50 was 3.7 µM. In addition, in the test listed under Homo sapiens, the inhibition came out at 90%.

As to `O=C(O)c1cc(-c2c(F)cc(F)cc2Cl)cc(Br)c1O`, the IC50 in test [1] worked out at 3.6 µM. Further, the inhibition in the test filed under Homo sapiens turned out to be 89%.

For `O=C(O)c1cc(-c2ccc(F)cc2C(F)(F)F)ccc1O`, the IC50 in test [1] is 23.1 µM. Further, the inhibition in the test listed under Homo sapiens turned out to be 60.4%.

Take `O=C(O)c1cc(-c2ccc(F)cc2F)cc(I)c1O`: the IC50 in test [1] worked out at 4.2 µM. The inhibition in the test filed under Homo sapiens worked out at 94%.

Regarding `O=C(O)c1cc(-c2c(F)cc(F)cc2Cl)ccc1O`, the IC50 in test [1] is 7.2 µM. Also, in the test filed under Homo sapiens, the inhibition stood at 89.1%.

In the case of `COC(=O)[C@@H](C)NC(=O)c1cc(-c2c(F)cc(F)cc2Cl)cc(I)c1O`, in test [1], the IC50 worked out at 6 µM. For the same molecule, in the test filed under Homo sapiens, the inhibition was found to be 89%.

As to `COc1cc(F)ccc1-c1cc(I)c(O)c(C(=O)O)c1`, the IC50 in test [1] was 5.3 µM. Also, the inhibition in the test filed under Homo sapiens was 90.3%.

As to `O=C(O)c1cc(-c2c(F)cc(F)cc2Cl)cc(I)c1O`, the IC50 in test [1] came to 4.6 µM. Also, the inhibition in the test listed under Homo sapiens amounted to 91%.

On to `CCOc1cc(F)ccc1-c1cc(I)c(O)c(C(=O)O)c1`, for which the IC50 in test [1] was 5.1 µM. Also, in the test listed under Homo sapiens, the inhibition was 91.1%.

In the case of `O=C(O)c1cc(-c2ccc(Cl)cc2F)ccc1O`, in test [1], the IC50 stood at 21.7 µM. For the same molecule, the inhibition in the test filed under Homo sapiens was found to be 77.3%.

With `O=C(O)c1cc(-c2ccc(F)cc2C(F)(F)F)cc(I)c1O`, the IC50 in test [1] stood at 7.2 µM. For the same molecule, in the test listed under Homo sapiens, the inhibition came to 87%.

The values above are taken from ChEMBL document CHEMBL5223076, “Optimization of kinetic stabilizers of tetrameric transthyretin: A prospective ligand efficiency-guided approach” (Bioorg Med Chem, 2020).
